# Bioassay records (PubChem)
# Only some compounds are listed: those with a hit (about 2.1% of all), similar ones and a draw of the others.
# XiGFP reactiv – reactivates the inactive X chromosome in mouse fibroblasts | AID 743238 | XiGFP mouse fibroblasts, % GFP-positive cells imaging, 3 d; cells co-treated with 5-aza-dC sensitizer; scaled so ellipticine positive control = 100% | 360,000 tested, 0.055% active | activation, % at 7.58 µM;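 active means mean normalized replicate activation at least 10% and every replicate at or above 10%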;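 further: 0% = median of on-plate neutral control wells and 100% = ellipticine 6 µM median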
#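 Assay system – SV40-immortalized XiGFP fibroblast cells, line 68-5-11 · Buffer or medium – DMEM supplemented with 5-aza-dC as sensitizing agent · Dosing – one concentration, pinned · Benchmarks – positive control ellipticine, 6 µM final · Times – 3 days compound exposure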
# EWS-Fli inh – blocks EWS/Fli oncoprotein-driven transcription; inhibition, % at 12.6 µM; 350,000 tested, 0.67% active; A673 NR0B1-luciferase reporter, viability-normalised;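 active means mean inhibition of at least 50% after viability correction, with every replicate also passing that limit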;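 further: firefly luciferase signal divided by Alamar Blue viability fluorescence both relative to DMSO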
# PGC1a acetyl inh – modulators of PGC1a acetylation. inhibition, % at 15.6 µM. U2OS PGC1a acetylation, AlphaScreen anti-acetyl-lysine; with virally co-expressed GCN5 acetyltransferase. 350,000 tested, 0.17% active;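 active means every replicate shows inhibition of at least 40%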;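 further: 0% = neutral control wells and 100% = positive control wells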
# INS-1E GSIS act – primary screen for activators of insulin secretion dependent on glucose, INS-1E cells, GLuc reporter luminescence; INS-1E GLuc reporter insulin secretion, 2-3 h; activation, % at 16.6 µM; 370,000 tested, 0.61% active;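 active means lowest replicate activation of at least 40%, so every replicate reaches that level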;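 further: 0% = median of neutral control wells and 100% = median of IBMX positive control wells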
# PAX8 reporter – inhibitors of PAX8 transcriptional activity in RMG-I cells | RMG-I TPO-luciferase reporter, SteadyGlo, 24 h | inhibition, % at 12.6 µM | 360,000 tested, 1.2% active | AID 652154;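 active means mean replicate inhibition at least 60% with every replicate also reaching 60%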;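 further: luciferase light reporting Pax8 driven TPO promoter activity; plate controls were median of neutral control wells for no effect and mitoxantrone controls for full effect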
# AF4-AF9 inh – MLL-AF4/AF9 protein interaction inhibition; P42568; AlphaScreen, biotin-AF4 peptide binding to FLAG-AF9; inhibition, % at 10 µM; 350,000 tested, 0.47% active; AID 651704;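 active means every replicate reaching a set inhibition limit, whatever the replicate mean, cut at about 25% in these data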;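 further: 0% = plate neutral control median and 100% = total signal loss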
# Target sequence (P42568 whole entry, looked up): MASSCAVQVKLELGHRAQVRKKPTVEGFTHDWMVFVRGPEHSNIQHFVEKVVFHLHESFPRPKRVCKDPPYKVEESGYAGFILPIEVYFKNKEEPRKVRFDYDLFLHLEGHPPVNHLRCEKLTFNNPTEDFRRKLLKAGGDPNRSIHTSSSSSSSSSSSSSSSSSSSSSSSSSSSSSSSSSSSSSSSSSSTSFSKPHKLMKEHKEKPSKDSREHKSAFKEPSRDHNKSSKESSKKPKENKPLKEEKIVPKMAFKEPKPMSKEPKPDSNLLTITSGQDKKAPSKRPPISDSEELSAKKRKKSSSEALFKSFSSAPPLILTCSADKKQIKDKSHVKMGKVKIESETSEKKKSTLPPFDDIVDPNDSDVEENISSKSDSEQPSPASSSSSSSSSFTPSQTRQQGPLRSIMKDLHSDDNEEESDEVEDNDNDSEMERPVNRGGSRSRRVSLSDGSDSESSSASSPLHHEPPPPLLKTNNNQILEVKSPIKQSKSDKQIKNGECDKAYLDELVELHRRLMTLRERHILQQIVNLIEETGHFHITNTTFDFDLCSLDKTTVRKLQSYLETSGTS
# Active calls of the source: *; ? = inconclusive; . = not tested or not shown.
SMILES,XiGFP reactiv,EWS-Fli inh,PGC1a acetyl inh,INS-1E GSIS act,PAX8 reporter,AF4-AF9 inh
CCc1cccc(N=c2c([N+](=O)[O-])nn(-c3ccc4c(c3)OCCO4)n2O)c1,0,-11,.,3,101*,4
CN(C)C(=O)c1cccc(-c2ccc(C3[C@@H]4CN(S(=O)(=O)c5ccccc5F)C[C@H]3N4)cc2)c1 (some centres undefined),0,15,0,-12,-1,-2
COc1ccccc1NC(=O)N1CCCCN2[C@H](C1)[C@H](c1ccc(-c3cccc(C#N)c3)cc1)[C@@H]2CO,0,15,6,-7,21,-6
CC1(C(=O)Nc2cccc(C#N)c2)CCN1C(=O)CCc1ccccc1 (centres undefined),0,1,44*,11,-12,1
CC(C)C(=O)N1CCN(c2ccc(NC(=O)c3ccc([N+](=O)[O-])o3)cc2Cl)CC1,0,61*,30,4,88*,5
C[C@H]1CN([C@@H](C)CO)S(=O)(=O)c2ccc(C#CC3CCCC3)cc2O[C@@H]1CN(C)Cc1cccnc1,0,19,-2,-3,98*,7
O=c1[nH]c(=O)n(C2CC(O)C(CO)O2)cc1I (centres undefined),0,1,-8,6,-19,0
CC(=O)N(C)C[C@H]1Oc2ccc(N(S(C)(=O)=O)S(C)(=O)=O)cc2C(=O)N(C)C[C@@H]1C,0,.,.,8,.,.
CCCCCCC1CCC(C(=O)Nn2c(C)nc3ccccc3c2=O)CC1 (centres undefined),.,.,2,69*,.,.
COC(=O)C1=C(C)N(Cc2ccccc2C(F)(F)F)C(=NCc2cccc(C(F)(F)F)c2)NC1c1ccc(C(F)(F)F)cc1 (centres undefined),0,11,.,103*,-26,.
CCSc1ncc(Cl)c(C(=O)Nc2ccc(S(=O)(=O)Nc3ncccn3)cc2)n1,0,-2,7,36,-9,-1
COc1ccc(S(=O)(=O)NCCc2cn3cccc(C)c3n2)cc1OC,0,14,.,4,-16,-2
COCC(=O)Nc1ccc2c(c1)C(=O)N(C)C[C@H](OC)[C@H](C)CN(CCC(F)(F)F)[C@H](C)CO2,0,-6,12,-7,-1,1
CC(=O)NC(c1ccco1)c1ccc2cccnc2c1O (centres undefined),.,.,.,2,.,.
C[C@@H]1CCCCO[C@H](CN(C)CC2CCCCC2)[C@H](C)CN([C@@H](C)CO)C(=O)c2cc(NC(=O)Nc3ccccc3)ccc2O1,0,19,-3,-5,78*,4
CCN1CCc2c(sc(NC(=O)c3ccc(C(=O)c4ccccc4)cc3)c2C(N)=O)C1,0,6,4,-11,-5,2
CSc1nsc(SCC(=O)Nc2ccc(Cl)c(C(=O)O)c2)n1,0,-7,.,9,-1,-2
CCCC#Cc1cnc2c(c1)C(=O)N([C@@H](C)CO)C[C@@H](C)[C@@H](CN(C)Cc1ccncc1)O2,-1,16,2,21,-15,1
Cn1cnc([N+](=O)[O-])c1S(=O)(=O)c1ccc(Cl)cc1,1,5,-12,82*,?,-6
CC1CN(S(=O)(=O)c2cccc(C(=O)NN3CCN(C)CC3)c2)CC(C)O1 (centres undefined),0,.,3,15,-4,.
CCn1cc(C(=O)O)c(=O)c2cc(F)c(N3CCN(C(=S)NC(=O)c4ccc(Br)cc4)CC3)cc21,0,16,-5,13,1,-1
C[C@H]1CN([C@@H](C)CO)C(=O)Cc2cc(N(C)C)ccc2O[C@H]1CN(C)Cc1ccc2c(c1)OCO2,0,-10,-7,19,-3,4
COc1ccc(-c2cnc3c(NC(C)=O)cc(-c4cc(F)ccc4OC)cn23)cc1OC,0,54*,0,-1,27,-6
COc1cc(C(=O)C(=O)c2ccc(OC)c(OC)c2)ccc1O,0,4,2,45*,-5,-2
COC(=O)[C@]12CCCCC=C1N(CCC1=CCCCC1)C(=O)[C@H](CC(=O)N1CCN(C(=O)c3ccco3)CC1)C2,0,3,.,-16,79*,5
SMILES,XiGFP reactiv,EWS-Fli inh,PGC1a acetyl inh,INS-1E GSIS act,PAX8 reporter,AF4-AF9 inh
COc1cc(C2NC(=O)c3ccccc3O2)cc(OC)c1OC (centres undefined),.,.,1,.,-16,.
O=[N+]([O-])c1ccc(C=NN2CCCCCC2)cc1,0,-68,19,.,-260,35*
COCCCNc1nnc(Cc2ccc(Cl)cc2)c(=O)[nH]1,0,58*,.,10,16,1
CC(=O)NC(c1ccc(Cl)cc1)c1ccc2cccnc2c1O (centres undefined),0,44,-7,.,95*,6
C[C@@H]1CN([C@@H](C)CO)C(=O)Cc2cc(NC(=O)Nc3ccc(C(F)(F)F)cc3)ccc2O[C@@H]1CN(C)C(=O)Nc1ccc2c(c1)OCO2,0,68*,-17,4,?,.
COc1cccc(S(=O)(=O)N(C)C[C@H]2OCc3ccccc3-c3c(n(C)c4ccccc34)C(=O)N([C@H](C)CO)C[C@H]2C)c1,0,23,-5,15,86*,6
NNC(=O)C1C(O)CCC2CN3CCc4c([nH]c5ccccc45)C3CC21 (centres undefined),0,-5,4,41*,-20,3
CCOC(=O)c1sc(=S)n(C)c1NC(=O)c1ccccc1Cl,0,-2,.,-13,76*,-4
Cc1ccc(S(=O)(=O)NC2=C(N3CCN(Cc4ccccc4)CC3)C(=O)c3ccccc3C2=O)cc1,0,.,.,0,-8,35*
COc1ccc(CN2CC3(CCN(Cc4ccccn4)CC3)c3c(n(C)c4cc(OC)ccc34)[C@H]2CO)cc1,0,.,.,-20,.,.
O=C1c2[nH]nc(-c3ccccc3)c2C(c2ccccc2)N1c1ccccc1 (centres undefined),0,-13,.,49*,11,0
CCOc1ccc(C(=O)NCCc2ccccc2)cc1,.,59*,-11,1,.,-11
CN(C)c1ncnc2c1nnn2C1OC(CO)C(O)C1O (centres undefined),0,26,14,2,91*,2
COc1cccc(S(=O)(=O)Nc2ccc3c(c2)C(=O)N(C)C[C@H](OC)[C@@H](C)CN(Cc2ccccc2F)[C@@H](C)CO3)c1,0,6,-8,-13,65*,-1
